Assay results as given in ChEMBL document CHEMBL1269001, “Design, synthesis and biological evaluation of quinoline amide derivatives as novel VEGFR-2 inhibitors” (Bioorg Med Chem Lett, 2010).

Key:
[1] = target: Vascular endothelial growth factor receptor 2 (Homo sapiens, UniProt P35968); assay: Inhibition of VEGFR2
HUVEC [2] = assay: Inhibition of VEGF-induced proliferation in HUVEC cells assessed as BrdU incorporation by ELISA; assay type: functional, cell-based; details: Homo sapiens
Outline: (§1)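 HUVEC were seeded in 5% FBS medium on type 1 collagen-coated plates and incubated overnight at 37 °C, 5% CO₂. The medium was replaced with inhibitor at various concentrations in serum-free medium. Cells were incubated a further 72 h, with BrdU added during the last 18–24 h. Incorporation was read by ELISA.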

HUVEC [3] = assay: Inhibition of […]-induced proliferation in HUVEC cells assessed as BrdU incorporation by ELISA; assay type: functional, cell-based; details: Homo sapiens; outline: as §1

Vascular endothelial growth factor receptor 2, sequence (P35968 whole entry): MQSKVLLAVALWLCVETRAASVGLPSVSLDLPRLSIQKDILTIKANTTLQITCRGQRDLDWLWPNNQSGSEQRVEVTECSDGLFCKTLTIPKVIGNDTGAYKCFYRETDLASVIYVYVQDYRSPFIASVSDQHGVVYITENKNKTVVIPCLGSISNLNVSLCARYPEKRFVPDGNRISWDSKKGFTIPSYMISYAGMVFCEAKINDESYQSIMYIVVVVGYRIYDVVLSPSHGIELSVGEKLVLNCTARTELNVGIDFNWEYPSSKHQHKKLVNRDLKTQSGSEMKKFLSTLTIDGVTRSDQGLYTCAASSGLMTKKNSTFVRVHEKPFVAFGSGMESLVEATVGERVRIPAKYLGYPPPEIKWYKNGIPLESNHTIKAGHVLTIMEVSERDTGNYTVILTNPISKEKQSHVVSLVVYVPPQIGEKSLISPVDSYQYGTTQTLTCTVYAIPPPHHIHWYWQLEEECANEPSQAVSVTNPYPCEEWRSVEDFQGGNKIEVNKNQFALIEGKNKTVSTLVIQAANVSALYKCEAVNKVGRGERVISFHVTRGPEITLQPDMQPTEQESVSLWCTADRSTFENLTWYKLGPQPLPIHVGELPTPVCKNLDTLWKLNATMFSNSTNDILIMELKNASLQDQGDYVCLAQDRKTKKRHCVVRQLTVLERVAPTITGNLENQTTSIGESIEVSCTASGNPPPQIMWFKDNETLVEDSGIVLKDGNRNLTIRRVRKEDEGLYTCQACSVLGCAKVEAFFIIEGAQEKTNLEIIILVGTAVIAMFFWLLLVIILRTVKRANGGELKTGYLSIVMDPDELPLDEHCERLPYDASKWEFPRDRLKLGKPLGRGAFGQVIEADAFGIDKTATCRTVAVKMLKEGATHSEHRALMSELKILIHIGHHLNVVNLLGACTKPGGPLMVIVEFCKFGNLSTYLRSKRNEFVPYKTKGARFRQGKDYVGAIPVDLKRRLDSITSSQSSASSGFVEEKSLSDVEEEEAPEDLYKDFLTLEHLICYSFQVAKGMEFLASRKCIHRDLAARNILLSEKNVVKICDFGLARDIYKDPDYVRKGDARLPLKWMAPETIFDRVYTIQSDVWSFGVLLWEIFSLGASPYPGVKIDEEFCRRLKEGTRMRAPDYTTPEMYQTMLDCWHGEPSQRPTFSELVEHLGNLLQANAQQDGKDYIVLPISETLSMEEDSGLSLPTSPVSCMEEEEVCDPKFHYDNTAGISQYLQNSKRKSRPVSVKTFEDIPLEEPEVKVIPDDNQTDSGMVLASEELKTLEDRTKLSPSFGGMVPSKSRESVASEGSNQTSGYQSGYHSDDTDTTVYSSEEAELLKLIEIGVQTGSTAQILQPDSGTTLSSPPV

IC50 [1] | SMILES | IC50 (HUVEC [2]) | IC50 (HUVEC [3])
0.135 µM | O=C(Nc1cccc2cccnc12)c1ccccc1 | 0.0724 µM | 1.16 µM
0.125 µM | O=C(Nc1cccc2cccnc12)c1ccc(Cl)cc1 | 0.0152 µM | 0.22 µM
0.0236 µM | O=C(Nc1cccc2cccnc12)c1ccccc1Cl | 0.123 µM | 1.15 µM
0.0849 µM | O=C(Nc1cccc2cccnc12)c1ccc(Cl)nc1 | 0.141 µM | 0.56 µM
0.209 µM | O=C(Nc1cccc2cccnc12)c1cncc(Br)c1 | 0.211 µM | 0.346 µM
0.107 µM | O=C(Nc1cnc2ccccc2c1)c1ccccc1 | 0.0789 µM | 0.068 µM
0.0885 µM | O=C(Nc1cnc2ccccc2c1)c1cncc(Br)c1 | 0.0595 µM | 1.14 µM
0.113 µM | O=C(Nc1cccc2cccnc12)c1ccc([N+](=O)[O-])cc1 | 0.0467 µM | 0.45 µM
0.0165 µM | O=C(Nc1cccc2cccnc12)c1cccc([N+](=O)[O-])c1 | 0.0158 µM | 0.21 µM
0.0038 µM | O=C(Nc1cccc2cccnc12)c1cc(Cl)ccc1O | 0.0055 µM | 0.11 µM
0.0096 µM | Cc1ccc(C(=O)Nc2cccc3cccnc23)c(O)c1 | 0.0198 µM | 0.045 µM
0.0265 µM | Cc1cccc(C(=O)Nc2cccc3cccnc23)c1O | 0.0263 µM | 1.14 µM
0.0055 µM | O=C(Nc1cccc2cccnc12)c1cc(Br)cnc1O | 0.0129 µM | 0.56 µM
0.0135 µM | Cc1cnc(O)c(C(=O)Nc2cccc3cccnc23)c1 | 0.0136 µM | 1.15 µM
0.0284 µM | Cc1cccc(C(=O)Nc2cnc3ccccc3c2)c1Br | 0.0116 µM | 0.66 µM
0.326 µM | Cc1cc(Cl)cc(C(=O)Nc2cnc3ccccc3c2)c1 | 0.0763 µM | 0.56 µM
0.0324 µM | O=C(Nc1cnc2ccccc2c1)c1cc(Br)cc(Br)c1O | 0.0189 µM | 0.24 µM
0.0728 µM | O=C(Nc1cnc2ccccc2c1)c1cccc(Cl)c1O | 0.0284 µM | 0.34 µM
0.0124 µM | Cc1cc(Br)cc(C(=O)Nc2cnc3ccccc3c2)c1O | 0.0189 µM | 0.47 µM
0.0234 µM | O=C(Nc1cnc2ccccc2c1)c1cc(Cl)cnc1Br | 0.0589 µM | 1.24 µM
0.102 µM | Cc1cnc(Cl)c(C(=O)Nc2cnc3ccccc3c2)c1 | 0.0776 µM | 0.885 µM
0.113 µM | Cc1cc(Br)cc(C(=O)Nc2cnc3ccccc3c2)c1 | 0.0896 µM | 0.72 µM
0.0327 µM | O=C(Nc1cnc2ccccc2c1)c1cc(Cl)c(O)nc1O | 0.0145 µM | 0.46 µM
0.0255 µM | Cc1cccc(C(=O)Nc2cnc3ccccc3c2)c1O | 0.0357 µM | 0.78 µM
